Test results as given in publication PMC4235313 (Chemistry (Weinheim an Der Bergstrasse, Germany), 2013).

Target: T1, S. aureus PBP2 (Staphylococcus aureus, UniProt Q9R744)
T1 sequence (Q9R744 1-727): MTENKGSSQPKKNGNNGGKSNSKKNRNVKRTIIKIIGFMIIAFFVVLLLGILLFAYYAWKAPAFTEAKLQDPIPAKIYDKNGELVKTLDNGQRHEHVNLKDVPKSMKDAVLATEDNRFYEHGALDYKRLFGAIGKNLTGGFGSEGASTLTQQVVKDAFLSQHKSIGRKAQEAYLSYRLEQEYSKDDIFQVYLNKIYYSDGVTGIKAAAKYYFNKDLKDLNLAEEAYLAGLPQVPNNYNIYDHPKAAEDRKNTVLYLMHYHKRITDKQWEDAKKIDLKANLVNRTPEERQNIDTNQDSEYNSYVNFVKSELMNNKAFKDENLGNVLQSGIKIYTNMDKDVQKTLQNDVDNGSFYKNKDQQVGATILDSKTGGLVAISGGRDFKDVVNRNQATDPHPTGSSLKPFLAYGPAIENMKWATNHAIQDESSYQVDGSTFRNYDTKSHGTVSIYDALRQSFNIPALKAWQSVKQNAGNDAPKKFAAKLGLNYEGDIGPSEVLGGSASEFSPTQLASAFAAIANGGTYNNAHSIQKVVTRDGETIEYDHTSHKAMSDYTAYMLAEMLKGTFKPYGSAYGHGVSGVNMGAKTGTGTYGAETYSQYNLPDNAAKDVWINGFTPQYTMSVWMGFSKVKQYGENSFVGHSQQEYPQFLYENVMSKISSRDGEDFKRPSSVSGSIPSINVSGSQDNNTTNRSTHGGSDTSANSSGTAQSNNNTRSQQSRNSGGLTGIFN
Type: biochemical, Staphylococcus aureus RN4220
Conditions: for suppression of the peptidoglycan polymerization (in words): susceptible (normal lipid II analogue) and resistant (depsi-lipid II analogue) models of the PBP2 reaction, Figure 6
Procedure, shortened: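 N-terminal His6 S. aureus PBP2 (gene from RN4220 genomic DNA), expressed in E. coli BL21(DE3)pLysS, Ni-NTA and gel-filtration purified; 30 μg/mL in 50 mM HEPES pH 7.0, 18 mM MnCl2, 10% DMSO. Test compound series started with 4 μM [14C]-C35-lipid II or [14C]-C35-depsi-lipid II analogue, 30 °C, 4 min; SDS stop; cellulose TLC; phosphorimaging of polymerised product.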

Row | Molecule | IC50 [nM] | suppression of the peptidoglycan polymerization (in words)
1 | CN[C@H](CC(C)C)C(=O)N[C@H]1C(=O)N[C@@H](CC(N)=O)C(=O)N[C@H]2C(=O)N[C@H]3C(=O)N[C@H](C(=O)N[C@H](C(=O)O)c4cc(O)cc(O)c4-c4cc3ccc4O)[C@H](O)c3ccc(c(Cl)c3)Oc3cc2cc(c3O[C@@H]2O[C@H](CO)[C@@H](O)[C@H](O)[C@H]2O[C@H]2C[C@](C)(N)[C@H](O)[C@H](C)O2)Oc2ccc(cc2Cl)[C@H]1O [vancomycin] | 1520 | suppressed the peptidoglycan polymerization only when normal lipid II analogue was used
2 | moenomycin |  | suppressed the peptidoglycan polymerization regardless of the use of normal or depsi-lipid II analogues
